Experimental data reported in ChEMBL document CHEMBL4007473, “Discovery of Potent and Orally Bioavailable GPR40 Full Agonists Bearing Thiophen-2-ylpropanoic Acid Scaffold” (J Med Chem, 2017).
pEC50: −log10 of the molar value. Values belong to the compound of their own block, whether it stands above or below them. Activity calls are given as the source filed them. The calls are words filed in the database; no cut-off is given here.

Key:
[1] = target: T1, Free fatty acid receptor 1 (Homo sapiens, UniProt O14842); assay: Agonist activity at human GPR40 expressed in CHO cells assessed as increase in intracellular Ca2+ flux by Fluo 4-AM dye based assay; type: functional, cell-based
T1 sequence (O14842 whole entry): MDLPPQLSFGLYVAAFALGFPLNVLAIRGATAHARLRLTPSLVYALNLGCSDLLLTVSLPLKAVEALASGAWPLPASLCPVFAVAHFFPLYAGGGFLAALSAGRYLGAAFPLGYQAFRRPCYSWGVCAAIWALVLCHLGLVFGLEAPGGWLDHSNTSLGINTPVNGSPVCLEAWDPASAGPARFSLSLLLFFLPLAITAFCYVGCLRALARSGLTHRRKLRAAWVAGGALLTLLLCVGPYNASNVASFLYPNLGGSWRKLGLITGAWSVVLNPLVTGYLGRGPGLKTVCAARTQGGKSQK

[2] = target: T1, Free fatty acid receptor 1; assay: Agonist activity at human GPR40 expressed in CHO cells assessed as increase in intracellular Ca2+ flux at 20 uM by Fluo 4-AM dye based assay; type: functional, cell-based
Method in brief: (§1)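 CHO cells stably expressing hGPR40 or hGPR120, seeded and incubated overnight at 37 ℃, 5% CO2. Loaded 90 min with Fluo 4-AM (3 μM) and probenecid (2.5 mM) in HBSS/0.1% BSA, washed, equilibrated 10 min. Ca2+ read as change in 585/525 ratio before and after compound addition; EC50 and Emax fitted from curves, Emax relative to reference agonist 4; mean ± SD, three independent experiments.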

[3] = target: T1, Free fatty acid receptor 1; assay: Agonist activity at human GPR40 expressed in CHO cells assessed as increase in intracellular Ca2+ flux by Fluo 4-AM dye based assay relative to 3-(4-((2',6'-dimethylbiphenyl-3-yl)methoxy)phenyl)propanoic acid; type: functional, cell-based; method in brief: as §1
[4] = target: T1, Free fatty acid receptor 1; assay: Agonist activity at human GPR40 expressed in HEK293T cells transfected with 0.05 ug of GPR40 expression plasmid assessed as increase in intracellular Ca2+ flux by Fluo 4-AM dye based assay; type: functional, cell-based; details: HEK-293T
Method in brief: (§2)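 Plasmid titration: HEK293T cells transiently transfected with 5 μg or 0.05 μg hGPR40 expression plasmid, plated on poly-D-lysine and held 24 h. Loaded with Fluo 4-AM (3 μM) and probenecid (2.5 mM) in HBSS/0.1% BSA for 90 min, washed, equilibrated 10 min. Ca2+ response measured as change in 585/525 ratio after compound addition; mean ± SD of three experiments.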

[5] = target: T1, Free fatty acid receptor 1; assay: Agonist activity at human GPR40 expressed in HEK293T cells transfected with 5 ug of GPR40 expression plasmid assessed as increase in intracellular Ca2+ flux by Fluo 4-AM dye based assay; type: functional, cell-based; details: HEK-293T; method in brief: as §2
[6] = target: T1, Free fatty acid receptor 1; assay: Agonist activity at human GPR40 expressed in CHO cells assessed as increase in intracellular Ca2+ flux at 10 uM by Fluo 4-AM dye based assay; type: functional, cell-based; method in brief: as §1
[7] = target: T2, Peroxisome proliferator-activated receptor gamma (Homo sapiens, UniProt P37231); assay: Agonist activity at PPARgamma (unknown origin) expressed in HEK293T cells by luciferase reporter gene assay; type: cell-based
T2 sequence (P37231 whole entry): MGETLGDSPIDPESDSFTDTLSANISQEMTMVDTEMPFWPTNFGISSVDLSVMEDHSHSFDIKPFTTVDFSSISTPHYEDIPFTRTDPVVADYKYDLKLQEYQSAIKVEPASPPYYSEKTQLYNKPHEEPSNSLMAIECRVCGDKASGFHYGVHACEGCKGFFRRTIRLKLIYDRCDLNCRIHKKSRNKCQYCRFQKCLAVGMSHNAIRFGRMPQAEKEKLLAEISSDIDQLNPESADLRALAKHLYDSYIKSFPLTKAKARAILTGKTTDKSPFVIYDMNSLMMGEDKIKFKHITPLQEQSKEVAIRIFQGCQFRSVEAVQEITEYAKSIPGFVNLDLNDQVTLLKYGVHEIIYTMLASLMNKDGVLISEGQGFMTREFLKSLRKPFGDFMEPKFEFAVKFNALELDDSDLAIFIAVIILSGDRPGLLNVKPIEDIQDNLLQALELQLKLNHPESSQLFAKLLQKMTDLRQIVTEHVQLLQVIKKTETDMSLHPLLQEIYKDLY

[8] = target: T3, Free fatty acid receptor 4 (Homo sapiens, UniProt Q5NUL3); assay: Agonist activity at human GPR120 expressed in CHO cells assessed as increase in intracellular Ca2+ flux by Fluo 4-AM dye based assay; type: functional, cell-based; method in brief: as §1
T3 sequence (Q5NUL3 whole entry): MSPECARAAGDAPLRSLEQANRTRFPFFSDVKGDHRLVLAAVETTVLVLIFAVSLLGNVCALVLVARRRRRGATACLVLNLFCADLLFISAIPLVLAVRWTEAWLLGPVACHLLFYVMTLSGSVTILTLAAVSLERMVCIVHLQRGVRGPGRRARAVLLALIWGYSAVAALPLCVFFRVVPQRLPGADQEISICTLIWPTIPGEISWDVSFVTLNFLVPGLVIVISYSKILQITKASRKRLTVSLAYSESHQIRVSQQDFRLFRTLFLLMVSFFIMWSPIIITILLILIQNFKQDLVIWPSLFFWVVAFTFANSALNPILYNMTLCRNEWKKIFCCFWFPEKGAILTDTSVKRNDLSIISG

[9] = target: Free fatty acid receptor 1 (Mus musculus) (UniProt Q76JU9); assay: Agonist activity at GPR40 in mouse MIN6 cells assessed as increase in 25 mM glucose-stimulated insulin secretion at 10 uM after 1 hr by ELISA; type: cell-based
Free fatty acid receptor 1 (Mus musculus), sequence (Q76JU9 whole entry): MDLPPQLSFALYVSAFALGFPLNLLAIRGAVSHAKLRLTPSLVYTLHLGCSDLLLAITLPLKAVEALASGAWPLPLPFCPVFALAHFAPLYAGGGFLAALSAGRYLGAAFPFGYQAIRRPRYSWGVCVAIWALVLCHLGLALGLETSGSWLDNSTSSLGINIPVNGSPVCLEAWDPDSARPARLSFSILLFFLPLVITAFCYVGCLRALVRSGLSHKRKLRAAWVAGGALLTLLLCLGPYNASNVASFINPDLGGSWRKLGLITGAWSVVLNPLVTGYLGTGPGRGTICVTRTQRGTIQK
Method in brief: (§3)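 MIN6 cells pre-incubated 2 h at 37 ℃ in KRBH buffer with 0.1% BSA, then stimulated 1 h at 37 ℃ with 2 mM or 25 mM glucose, alone or with test agents. Insulin secreted into supernatant quantified by ELISA; mean ± SD of four independent experiments, compared with DMSO.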

Mus musculus = assay: Antidiabetic activity in ICR mouse assessed as decrease in blood glucose AUC at 10 mg/kg, po administered 30 mins prior to glucose challenge measured 120 mins post dose by OGTT; type: functional, organism-based
Method in brief: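 Six-week-old male ICR mice fasted 16 h, n = 10 per group, dosed orally in 0.5% methylcellulose/20% PEG400 (10 or 20 mg/kg). Oral glucose load 2.5 g/kg by gavage 30 min later. Tail-vein glucose read at -30, 0, 30, 60, 90 and 120 min; AUC0-120 min computed and compared with vehicle.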

[10] = Inhibition of hepatobiliary transporter in Sprague-Dawley rat sandwich-cultured rat hepatocytes assessed as decrease in d8-TCA by measuring biliary excretion index at 1 to 25 uM incubated for 15 mins followed by d8-TCA addition measured after 15 mins by LC-MS/MS analysis; type: ADME; details: 0.25 h
Method in brief: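 Sandwich-cultured hepatocytes from male SD rats exposed to compound 15 min in standard HBSS. Cells rinsed and pre-incubated 15 min at 37 ℃ in standard or Ca2+-free HBSS, then incubated 15 min with compound plus 1 µM d8-TCA. Washed with ice-cold PBS; cellular d8-TCA measured by LC-MS/MS. BEI = (A_HBSS – A_Ca-free)/A_HBSS × 100%.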

[11] = target: Free fatty acid receptor 1 (Mus musculus) (UniProt Q76JU9); assay: Agonist activity at GPR40 in mouse MIN6 cells assessed as increase in 25 mM glucose-stimulated insulin secretion at 300 nM after 1 hr by ELISA; type: cell-based; method in brief: as §3

pEC50 [1]: 5.57
SMILES: O=C(O)CCc1ccc(OCc2cccc(-c3ccccc3C(F)(F)F)c2)s1

Activity [2]: inactive
SMILES: Cc1cccc(C)c1-c1ccc(COc2ccc(CCC(=O)O)s2)cc1

pEC50 [1]: 7.09
SMILES: Cc1cccc(C)c1-c1cccc(COc2ccc(CC3SC(=O)NC3=O)s2)c1 (centres undefined)

pEC50 [1]: 4.83
Emax [3]: 97.9%
SMILES: Cc1cccc(C)c1-c1cccc(COc2cn(CCC(=O)O)nn2)c1

Activity [4]: Active
Activity [5]: Active
SMILES: CC/C=C\C/C=C\C/C=C\C/C=C\C/C=C\C/C=C\CCC(=O)O

pEC50 [1]: 4.40
SMILES: CCO[C@@H](CC(=O)O)c1ccc(OCc2cccc(-c3c(C)cccc3C)c2)s1

pEC50 [1]: 6.35
SMILES: CC#CC(CC(=O)O)c1ccc(OCc2cccc(-c3c(C)cc(OCC4(C)COC4)cc3C)c2)s1 (racemic)

pEC50 [1]: 5.62
Emax [3]: 136%
SMILES: Cc1cccc(C)c1-c1cccc(OCc2ccc(CCC(=O)O)s2)c1

pEC50 [1]: 6.19
SMILES: N#CCc1ccccc1C#Cc1ccc(CCC(=O)O)s1

Activity [6]: inactive
SMILES: O=C(O)CCc1ccc(OCc2cccc(-c3cc(Cl)nc(Cl)c3)c2)s1

pEC50 [1]: 6.68
SMILES: COC(CC(=O)O)c1ccc(OCc2cccc(-c3c(C)cccc3C)c2)s1 (racemic)

Activity [6]: inactive
SMILES: CC#CC(CC(=O)O)c1ccc(OCc2cccc(-c3c(C)cc(OC4CCN(C)CC4)cc3C)c2)s1 (racemic)

pEC50 [1]: 4.83
Emax [3]: 79.9%
SMILES: Cc1cccc(C)c1-c1cccc(OCc2cn(CCC(=O)O)nn2)c1

pEC50 [1]: 5.70
SMILES: O=C(O)CCc1ccc(OCc2cccc(-c3ccncc3Cl)c2)s1

Activity [6]: inactive
SMILES: COc1ccccc1-c1cccc(COc2ccc(CCC(=O)O)s2)c1

pEC50 [1]: 6.68
SMILES: CC#CC(CC(=O)O)c1ccc(OCc2cccc(-c3c(C)cccc3C)c2)s1 (racemic)

Activity [6]: inactive
SMILES: CCC(CC(=O)O)c1ccc(OCc2cccc(-c3c(C)cccc3C)c2)s1 (racemic)

pEC50 [1]: 6.24
SMILES: COc1ccc(F)c(-c2cccc(COc3ccc(CCC(=O)O)s3)c2)c1

pEC50 [7]: < 5.00
pEC50 [1]: 7.30
pEC50 [8]: < 5.00
Emax [3]: 147%
Activity [9]: inactive
SMILES: CCO[C@H](CC(=O)O)c1ccc(OCc2cccc(-c3c(C)cccc3C)c2)s1

Activity [2]: inactive
SMILES: Cc1cccc(C)c1-c1cccc(COc2cc3sc(CCC(=O)O)cc3s2)c1

Activity [6]: inactive
SMILES: O=C(O)CCc1ccc(OCc2cccc(-c3ccc(C(F)(F)F)cc3)c2)s1

pEC50 [1]: 6.96
SMILES: Cc1cccc(C)c1-c1cccc(COc2ccc(C(C#N)CC(=O)O)s2)c1 (racemic)

pEC50 [1]: 5.63
Emax [3]: 135%
SMILES: Cc1cccc(C)c1-c1cccc(COc2csc(CCC(=O)O)c2)c1

Activity [10]: Not Active
Activity [4]: inactive
Activity [5]: Active
Activity [11]: Active
Activity [9]: Active
SMILES: Cc1cc(OCCCS(C)(=O)=O)cc(C)c1-c1cccc(COc2ccc3c(c2)OC[C@H]3CC(=O)O)c1
Activity (Mus musculus): Active

pEC50 [1]: 7.24
SMILES: CCOC(CC(=O)O)c1ccc(OCc2cccc(-c3c(C)cccc3C)c2)s1 (racemic)

pEC50 [1]: 8.10
Emax [3]: 100%
SMILES: Cc1cccc(C)c1-c1cccc(COc2ccc(CCC(=O)O)cc2)c1

pEC50 [1]: 6.62
SMILES: CC#CC(CC(=O)O)c1ccc(OCc2cccc(-c3c(C)cc(OCCCS(C)(=O)=O)cc3C)c2)s1 (racemic)

pEC50 [7]: < 5.00
pEC50 [1]: 7.49
pEC50 [8]: < 5.00
Emax [3]: 140%
Activity [9]: inactive
SMILES: Cc1cccc(C)c1-c1cccc(COc2ccc(CCC(=O)O)s2)c1

Activity [6]: inactive
SMILES: CCCC(CC(=O)O)c1ccc(OCc2cccc(-c3c(C)cccc3C)c2)s1 (racemic)

Activity [6]: inactive
SMILES: Cc1cccc(C)c1-c1cccc(COc2ccc([C@H](CC(=O)O)c3ccon3)s2)c1

pEC50 [1]: 6.39
SMILES: CC#C[C@H](CC(=O)O)c1ccc(OCc2cccc(-c3c(C)cc(OCCCS(C)(=O)=O)cc3C)c2)s1

Activity [6]: inactive
SMILES: Cc1cccc(C)c1-c1cccc(COc2ccc(C(CC(=O)O)c3c[nH]nn3)s2)c1 (racemic)

pEC50 [1]: 4.49
Emax [3]: 95.6%
SMILES: Cc1cccc(C)c1-c1cccc(OCn2cc(CCC(=O)O)nn2)c1

Activity [2]: inactive
SMILES: Cc1cccc(C)c1-c1cccc(COc2cc3sc(C(=O)O)cc3s2)c1

Activity [6]: inactive
SMILES: NC(=O)c1ccccc1-c1cccc(COc2ccc(CCC(=O)O)s2)c1

Activity [2]: inactive
SMILES: CC#CC(CC(=O)O)c1ccc(OCc2ccc(CN3CCC4(C=Cc5ccccc54)CC3)cc2)s1 (centres undefined)

Activity [6]: inactive
SMILES: Cc1cccc(C)c1-c1cccc(COc2ccc(C(C)CC(=O)O)s2)c1 (racemic)

Activity [6]: inactive
SMILES: N#Cc1ccccc1-c1cccc(COc2ccc(CCC(=O)O)s2)c1

pEC50 [1]: 5.41
SMILES: Cc1cccc(C)c1-c1cccc(COc2ccc(C(CC(=O)O)C3CC3)s2)c1 (racemic)
